Measurements from PMC11106139 (Clinical Pharmacokinetics, 2024).

What was measured:
[1] = system: children with achondroplasia; conditions: 15 µg/kg per day, 1-year period, analysis of covariance; cited from earlier work
[2] = Population pharmacokinetic; type: in vivo, human; conditions: SOLNC 0.8 and 2 mg/mL (phase III studies and commercial formulations)
In short: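 Pooled plasma data from 159 children with achondroplasia on daily subcutaneous vosoritide (2.5–30 µg/kg) across three phase II and two phase III trials. Samples were assayed by validated ELISA or electrochemiluminescence, and mostly pre-dose points were excluded. The fit was a one-compartment model with change-point first-order absorption (Ka1/Ka2) and first-order elimination, using log-transform-both-sides and SAEM/importance sampling. Covariates were added stepwise (p<0.01) with backward elimination, against a reference weight of 20 kg.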

effect of dosing solution concentration on relative bioavailability (F) [2]: did not have any effect on F
Structure (SMILES): CC[C@H](C)[C@@H]1NC(=O)[C@H](CCCNC(=N)N)NC(=O)[C@H](CC(=O)O)NC(=O)[C@H](CC(C)C)NC(=O)[C@H](CCCCN)NC(=O)[C@H](CC(C)C)NC(=O)CNC(=O)[C@H](Cc2ccccc2)NC(=O)[C@@H](NC(=O)CNC(=O)[C@H](CCCCN)NC(=O)[C@H](CO)NC(=O)[C@H](CC(C)C)NC(=O)CNC(=O)[C@H](CCCCN)NC(=O)[C@H](CCCCN)NC(=O)[C@H](CC(N)=O)NC(=O)[C@H](C)NC(=O)CNC(=O)[C@H](CCCCN)NC(=O)[C@H](Cc2ccc(O)cc2)NC(=O)[C@H](CCCCN)NC(=O)[C@H](CCCNC(=N)N)NC(=O)[C@H](C)NC(=O)[C@H](CC(N)=O)NC(=O)[C@@H]2CCCN2C(=O)[C@H](Cc2c[nH]cn2)NC(=O)[C@H](CCC(=O)O)NC(=O)[C@H](CCC(N)=O)NC(=O)CNC(=O)[C@@H]2CCCN2)CSSC[C@@H](C(=O)O)NC(=O)CNC(=O)[C@H](CC(C)C)NC(=O)CNC(=O)[C@H](CO)NC(=O)[C@H](CCSC)NC(=O)[C@H](CO)NC(=O)CNC1=O [vosoritide]
increase in annualized growth velocity (least squares mean change from baseline) compared with placebo [1]: 1.57 cm/year
